# UPR XBP1 act: adaptive UPR (XBP1) activation; CHO-XBP1 luciferase reporter, IRE1-XBP1 UPR activation, luminescence; percent of tunicamycin response, DMSO as zero; activation, % at 20 µM; 0.33% of 330,000 active; AID 463104;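 active = versus positive control, 20 µM dose yields 30% or more activation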;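 also: 100% = tunicamycin at 10 µg/mL and 0% = DMSO only wells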
#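 Assay system: CHO-XBP1 luciferase reporter cells; Schedule: 6 h treatment, 37 °C; Detection: glow luminescence from Steady-Glo reagent; Benchmarks: high control tunicamycin 10 µg/mL final, low control DMSO vehicle only.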
# T cruzi inh: blocks replication of Trypanosoma cruzi; T. cruzi beta-gal in NIH3T3, luminescence, 90 h; inhibition, % (test concentration not listed); 1.4% of 300,000 active; AID 1885;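 active = mean inhibition across valid replicates above about 55%, limit read from the data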;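 also: signal also drops with host cell toxicity which is not excluded here; 0% = plate median of DMSO wells and 100% = zero luminescence signal; higher percent means less beta-gal luminescence so fewer parasites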
#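 assay system = mouse NIH/3T3 fibroblasts infected with β-gal-expressing T. cruzi Tulahuen C4 | input = 5,000 NIH/3T3 host cells per well | buffer or medium = DMEM plus 2% FBS | timing = 3 h host attachment, then at least 90 h co-culture | measured by = GalScreen luminescence, 60 min | evaluation = luminescence reflecting intracellular parasite burden, expressed as percent inhibition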
# CHOP UPR activ: apoptotic UPR (CHOP) activation | CHO-CHOP luciferase reporter, luminescence; percent of tunicamycin response over DMSO baseline | activation, % at 10 µM | 0.34% of 330,000 active;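 active = at 10 µM dose, activation of 40% or more, normalized to positive control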;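 also: 100% = tunicamycin at 10 µg/mL and 0% = DMSO alone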
#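 Test system: CHO-CHOP cells, stable luciferase reporter of PERK-eIF2a-CHOP signalling | Quantity: 500 CHO-CHOP cells per well | Buffer or medium: F12 plus 10% serum | Compound dosing: 10 µM single point, 0.5% DMSO | Schedule: 6 h compound treatment, 37 °C | Signal: Luciferase luminescence | Control set: Tunicamycin high control, DMSO low control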
# CHOP inhibitor: CHOP inhibition in unfolded protein response; CHO-K1 CHOP-promoter luciferase, tunicamycin-induced, 15-18 h; inhibition, % at 10 µM; 3.8% of 220,000 active; AID 2732;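 active = compounds that reduced the stress-induced luciferase reporter signal by more than about 70% of percent inhibition, limit read from the data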;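 also: 0% = tunicamycin plus vehicle and 100% = wells without tunicamycin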
# Dynein cargo inh: blocks dynein driven cargo transport along microtubules; 3617.4 mouse cells, GR-EGFP nuclear translocation imaging; test concentration mostly 20 µM; stimulated with dexamethasone, 1 µM; active compounds read low; z-score, hits read low; 0.47% of 220,000 active; AID 1381;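 active = plate z-score of nuclear minus cytoplasmic receptor signal below a set negative limit, without overly bright fluorescence or cell loss, cut at about -3.5 in these data, passing the limit was not always enough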;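 also: z-score of nuclear minus cytoplasmic ring GR-EGFP intensity difference per well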
#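 Medium: Induction medium lacking tetracycline, stripped serum | Probe or stimulus: 1.0 µM final dexamethasone stimulus | Schedule: 48 h induction, then 1 h compound, then 30 min agonist, 37 °C | Signal: Automated 10x imaging of fixed Hoechst-stained cells | Evaluation: Per-cell GR-EGFP intensity, nucleus versus surrounding cytoplasmic ring, well-averaged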
# L major viab: reduces viability of Leishmania major promastigotes; 9% of 200,000 active; AID 1063; resazurin fluorescence viability; inhibition, % at 10 µM; in the data active = inhibition above about 50%;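 also: promastigotes grown with compound for 44 hours at 28 °C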
# * marks the source's active call; other numbers are inactive results; · = no result given. This is one part of a sample in which hits are shown more often than they occur.
SMILES,UPR XBP1 act,T cruzi inh,CHOP UPR activ,CHOP inhibitor,Dynein cargo inh,L major viab
COc1ccc(CNC(=O)C[C@H]2C[C@H](C(=O)N(C(C)C)C(C)C)[C@@]3(C)c4[nH]c5cc(-c6ccco6)ccc5c4CCN3C2=O)cc1OC,2.6,·,4.4,·,·,·
CCN(CC(=O)Nc1ccc(NC(C)=O)cc1)C(=O)c1cc2c(s1)CCCCC2,-0.3,·,0.1,·,·,·
COc1cc(-c2nnc(SCc3c(F)cccc3Cl)o2)cc(OC)c1OC,12.1,3.0,2.8,48.2,-0.379,81.7*
COC(=O)c1ccc(CN2CCN(CCc3ccccc3)C(CCO)C2)cc1 (configuration not stated),-1.6,23.5,-0.9,6.7,-0.374,91.3*
N#C/C(=C\c1ccc(-c2cccc([N+](=O)[O-])c2)o1)c1nnc(N2CCOCC2)n1-c1ccccc1,0.6,35.0,0.6,21.8,0.472,63.1*
Clc1ccc(CSc2ccc(-c3ccccn3)nn2)cc1,-1.1,67.8*,4.7,31.5,0.294,4.7
COc1ccc(CNCc2cc(Cl)ccc2O)cc1,0.1,·,-0.7,·,·,·
COc1cccc(NC(=O)CN(C)C(=O)Cc2c(C)nc3ccccc3c2C)c1,-0.5,·,1.0,·,·,·
Cc1cc(N/N=C2/CCCc3ccccc32)nc2ccccc12,1.3,51.5,4.8,22.4,0.57,89.9*
COc1ccc(C(=O)N(C)CC2CCN(CCc3cccc(C(F)(F)F)c3)CC2)cc1C,-1.7,44.6,-1.6,·,·,·
CCc1cccc(CC)c1NC(=O)COC(=O)/C(C#N)=C/c1ccc(OC)cc1,-1.5,-10.7,0.7,75.0*,-0.32,46.1
O=C(N/N=C/c1ccc(-c2cccc(C(F)(F)F)c2)o1)c1cccc(F)c1,0.4,68.8*,0.0,25.8,-0.135,17.7
O=c1c2c3c(sc2nc2n1CCCCC2)CCC3,3.7,0.5,0.1,-14.5,0.114,55.2*
COc1ccc(-c2nnn(CC(=O)N3CCN(c4ccc(F)cc4)CC3)n2)cc1,-1.5,-6.6,-1.0,3.8,0.713,·
CC1CCN(C(=O)Cn2c3ccccc3c3nc4n(c(=O)c32)CCS4)CC1,-3.1,-9.2,0.2,·,·,·
Cn1nc([N+](=O)[O-])nc1Sc1ccc(Cl)cc1,-2.0,68.6*,0.6,16.6,0.78,36.2
O=C(Cn1c(=O)[nH]c2ccccc2c1=O)N1CCN(c2cccc(Cl)c2)CC1,-1.6,4.3,3.0,28.8,-0.483,-4.2
CCc1cc(C(=O)N2CCCC(CO)(Cc3ccc(F)cc3)C2)n(C)n1 (configuration not stated),4.0,-8.9,-0.4,·,·,·
COc1ccc(C(NC(C)=O)c2nccc3cc(OC)c(OC)cc23)cc1OC (configuration not stated),-1.3,-25.8,0.6,·,·,·
CCOc1cccc(OCCNC2CCCC2)c1,-4.1,-20.3,0.0,26.0,0.734,80.0*
Cc1cc(C)n2nc(-c3ccccc3)c(-c3ccccc3)c2n1,-1.1,13.0,2.2,·,·,·
C/C(=N\N=C1\NC(=O)CC(C(=O)O)S1)c1ccc(F)cc1 (configuration not stated),-0.1,-4.2,1.3,11.2,-0.917,51.7*
O=C(Nc1ccc(CN2CCOCC2)cc1)c1ccc(-c2cc(Cl)ccc2Cl)o1,0.8,23.3,0.0,67.5,-0.201,98.6*
COc1cc(/C=C/C(=O)O)cc(S(=O)(=O)Nc2ccccc2C(=O)NCc2ccco2)c1OC,-2.2,·,3.1,·,·,·
Cc1cc(/C=C2\C(=N)N3N=C(C(C)C)SC3=NC2=O)c(C)n1Cc1ccccc1,-4.2,-7.9,-1.4,3.4,1.51,·
SMILES,UPR XBP1 act,T cruzi inh,CHOP UPR activ,CHOP inhibitor,Dynein cargo inh,L major viab
O=C(COC(=O)c1ccc[n+]([O-])c1)Nc1c(Br)cc([N+](=O)[O-])cc1Br,-0.4,26.2,-2.2,12.9,0.381,61.1*
O=C(Oc1c(Cl)cc(Cl)c2cccnc12)c1cccs1,3.4,75.3*,0.1,62.2,0.232,16.5
CCCNc1c(NC(=O)c2cccs2)c(=O)oc2ccccc12,-2.2,-4.8,-1.8,·,·,·
CC1CN(C(=O)COc2ccc3ccccc3c2)CC(C)O1 (configuration not stated),-2.9,·,0.3,·,·,·
COc1ccc(COc2cc(-c3cccc(OC)c3)nc3ccc(NC(=O)c4ccc(OC)cc4)cc23)cc1,-2.8,3.3,0.0,-1.8,-0.223,96.8*
CN1c2ccccc2Sc2cc(N)ccc21,9.7,70.9*,1.5,·,·,·
S=C(Nc1ccccc1)N1N=C(c2cccs2)CC1c1cccs1 (configuration not stated),-2.4,25.2,2.6,-29.4,0.666,74.5*
Cn1c(/C(C#N)=C(\O)COc2ccc3ccccc3c2)nc2ccccc21,-0.5,-0.8,-5.9,93.4*,0.0825,-7.1
C=CCNCCCCOc1ccc(C)cc1[N+](=O)[O-],-0.9,-10.4,3.4,43.9,-0.62,61.4*
Cc1ccc(C)c(NC(=O)Cn2cnc3c(oc4ccccc43)c2=O)c1,-2.4,-2.9,0.1,72.0*,-0.337,-13.2
CCc1ccc(CNC(=O)CCC(=O)N2Cc3cccc(OC)c3Oc3ncccc32)cc1,-4.8,1.8,0.6,·,·,·
COc1ccc(NS(=O)(=O)c2cccc(C(=O)O)c2)cc1S(=O)(=O)N1CCCCC1,1.9,·,-0.6,·,·,·
Cc1cccc2sc(N(CCCN(C)C)C(=O)CN3C(=O)c4ccccc4C3=O)nc12,0.1,45.4,-0.5,1.4,-0.28,4.8
CCC(C)(C)NC(=O)C(c1ccc(OC)cc1)N(Cc1cccs1)C(=O)CCC(=O)Nc1cc(C)on1 (configuration not stated),-0.3,·,-1.0,44.0,0.428,97.4*
COc1ccc(C(=O)OCC(=O)NC(=O)NC2CCCC2)c(O)c1,-2.3,-15.6,-0.2,17.3,0.0128,1.6
Cc1nc(C(F)(F)F)nc(Nc2ccc(Br)cc2)c1C#N,0.8,14.2,-0.6,82.4*,0.0982,-1.8
CCOC(=O)c1c(N=CN(C)C)c2cc([N+](=O)[O-])cnc2n1C,-2.5,1.5,-0.3,-18.2,1.59,·
Cc1ccccc1C(=O)NC1CC2CCC(C1)N2Cc1ccccc1 (configuration not stated),-3.4,22.7,0.6,0.8,-0.861,85.6*
ClC1(CNc2ccccc2)CCN(Cc2ccccc2)CC1,1.4,32.8,0.6,·,·,·
COc1ccc(C(=O)Nc2nc3ccc(OC)cc3s2)cc1,1.7,-8.8,6.6,·,·,·
Cc1ccc(-c2nnc(SCC(=O)NCC3CCCO3)nc2-c2ccc(C)cc2)cc1 (configuration not stated),2.0,·,-0.8,·,·,·

# Bioassay records from PubChem.
